Measurements: ChEMBL document CHEMBL3853327 (J Med Chem, 2016)

How the values were obtained:
[1] = test system: Human immunodeficiency virus 1; assay: Antiviral activity against wild type HIV1 3B harboring reverse transcriptase infected in human MT4 cells assessed as protection against virus induced cytotoxicity after 5 days by MTT assay; assay type: functional, cell-based; settings: Human immunodeficiency virus 1, 3B, MT4, 120 h
Summary of the method: (§1)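 MTT cytopathicity assay in MT-4 cells (6 × 10^5 cells/mL). Compounds serially diluted 5-fold in triplicate wells, run in parallel on infected and mock-infected cells. Virus added at 100−300 CCID50 per well. Viability read spectrophotometrically at 540 and 690 nm after 5 days, using the median OD of three wells.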

[2] = Antiviral activity against HIV2 ROD harboring reverse transcriptase infected in human MT4 cells assessed as protection against virus induced cytotoxicity after 5 days by MTT assay; assay type: functional, cell-based, Human immunodeficiency virus type 2 (ISOLATE ROD); settings: Human immunodeficiency virus 2, MT4, 120 h
Summary of the method: as §1, with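 “wells. EC50 is the concentration giving 50% protection from viral cytopathogenicity.” for “wells.”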

[3] = test system: Human immunodeficiency virus 1; assay: Antiviral activity against HIV1 RES056 harboring reverse transcriptase K103N/Y181C double mutant infected in human MT4 cells assessed as protection against virus induced cytotoxicity after 5 days by MTT assay; assay type: functional, cell-based; settings: Human immunodeficiency virus 1, RES056, MT4, 120 h; summary of the method: as §1
[4] = Cytotoxicity against human mock-infected MT4 cells assessed as reduction in cell viability after 5 days by MTT assay; assay type: toxicity, cell-based
Summary of the method: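 Mock-infected MT-4 cells (6 × 10^5 cells/mL at seeding) with serial 5-fold compound dilutions in triplicate wells. Viability read by MTT after 5 days, absorbance at 540 and 690 nm, median OD of three wells. CC50 is the concentration reducing OD540 of mock-infected cells by 50%.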

[5] = Selectivity index, ratio of CC50 for human mock-infected MT4 cells to EC50 for wild type HIV1 3B harboring reverse transcriptase infected in human MT4 cells; assay type: toxicity, cell-based; settings: MT4 cells (mock-infected for CC50, HIV-1 infected for EC50)
Summary of the method: (§2)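 Selectivity index is CC50/EC50. CC50 is the concentration that reduces OD540 of mock-infected MT-4 cells by 50% in the 5-day MTT assay. EC50 is the 50% protection from virus-induced cytopathicity, measured in parallel on infected wells.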

[6] = Selectivity index, ratio of CC50 for human mock-infected MT4 cells to EC50 for HIV1 RES056 harboring reverse transcriptase K103N/Y181C double mutant infected in human MT4 cells; assay type: toxicity, cell-based; settings: MT4 cells (mock-infected for CC50, HIV-1 infected for EC50); summary of the method: as §2
[7] = Selectivity index, ratio of CC50 for human mock-infected MT4 cells to EC50 for HIV1 3B harboring reverse transcriptase K103N mutant infected in human MT4 cells; assay type: toxicity, cell-based; settings: MT4 cells (mock-infected for CC50, HIV-1 infected for EC50); summary of the method: as §2
[8] = test system: Human immunodeficiency virus 1; assay: Antiviral activity against HIV1 3B harboring reverse transcriptase L100I mutant infected in human MT4 cells assessed as protection against virus induced cytotoxicity after 5 days by MTT assay; assay type: functional, cell-based; settings: Human immunodeficiency virus 1, 3B, MT4, 120 h
Summary of the method: as §1, with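 “wells. EC50 is the concentration giving 50% protection from viral cytopathogenicity.” for “wells.”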

[9] = test system: Human immunodeficiency virus 1; assay: Antiviral activity against HIV1 3B harboring reverse transcriptase K103N mutant infected in human MT4 cells assessed as protection against virus induced cytotoxicity after 5 days by MTT assay; assay type: functional, cell-based; settings: Human immunodeficiency virus 1, 3B, MT4, 120 h
Summary of the method: as §1, with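 “wells. EC50 is the concentration giving 50% protection from viral cytopathogenicity.” for “wells.”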

[10] = test system: Human immunodeficiency virus 1; assay: Antiviral activity against HIV1 3B harboring reverse transcriptase Y181C mutant infected in human MT4 cells assessed as protection against virus induced cytotoxicity after 5 days by MTT assay; assay type: functional, cell-based; settings: Human immunodeficiency virus 1, 3B, MT4, 120 h; summary of the method: as §1
[11] = test system: Human immunodeficiency virus 1; assay: Antiviral activity against HIV1 3B harboring reverse transcriptase Y188L mutant infected in human MT4 cells assessed as protection against virus induced cytotoxicity after 5 days by MTT assay; assay type: functional, cell-based; settings: Human immunodeficiency virus 1, 3B, MT4, 120 h
Summary of the method: as §1, with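 “wells. EC50 is the concentration giving 50% protection from viral cytopathogenicity.” for “wells.”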

[12] = test system: Human immunodeficiency virus 1; assay: Antiviral activity against HIV1 3B harboring reverse transcriptase E138K mutant infected in human MT4 cells assessed as protection against virus induced cytotoxicity after 5 days by MTT assay; assay type: functional, cell-based; settings: Human immunodeficiency virus 1, 3B, MT4, 120 h
Summary of the method: as §1, with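 “wells. EC50 is the concentration giving 50% protection from viral cytopathogenicity.” for “wells.”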

[13] = test system: Human immunodeficiency virus 1; assay: Antiviral activity against HIV1 3B harboring reverse transcriptase F227L/V106A double mutant infected in human MT4 cells assessed as protection against virus induced cytotoxicity after 5 days by MTT assay; assay type: functional, cell-based; settings: Human immunodeficiency virus 1, 3B, MT4, 120 h
Summary of the method: as §1, with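 “wells. EC50 is the concentration giving 50% protection from viral cytopathogenicity.” for “wells.”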

[14] = Selectivity index, ratio of CC50 for human mock-infected MT4 cells to EC50 for HIV1 3B harboring reverse transcriptase L100I mutant infected in human MT4 cells; assay type: toxicity, cell-based; settings: MT4 cells (mock-infected for CC50, HIV-1 infected for EC50); summary of the method: as §2
[15] = Selectivity index, ratio of CC50 for human mock-infected MT4 cells to EC50 for HIV1 3B harboring reverse transcriptase Y181C mutant infected in human MT4 cells; assay type: toxicity, cell-based; settings: MT4 cells (mock-infected for CC50, HIV-1 infected for EC50); summary of the method: as §2
[16] = Selectivity index, ratio of CC50 for human mock-infected MT4 cells to EC50 for HIV1 3B harboring reverse transcriptase Y188L mutant infected in human MT4 cells; assay type: toxicity, cell-based; settings: MT4 cells (mock-infected for CC50, HIV-1 infected for EC50); summary of the method: as §2
[17] = Selectivity index, ratio of CC50 for human mock-infected MT4 cells to EC50 for HIV1 3B harboring reverse transcriptase E138K mutant infected in human MT4 cells; assay type: toxicity, cell-based; settings: MT4 cells (mock-infected for CC50, HIV-1 infected for EC50); summary of the method: as §2
[18] = Selectivity index, ratio of CC50 for human mock-infected MT4 cells to EC50 for HIV1 3B harboring reverse transcriptase F227L/V106A double mutant infected in human MT4 cells; assay type: toxicity, cell-based; settings: MT4 cells (mock-infected for CC50, HIV-1 infected for EC50); summary of the method: as §2
[19] = Inhibition of recombinant wild type HIV1 reverse transcriptase using DIG-dUTP/biotin-dUTP/dTTP assessed as suppression of biotin-dUTP incorporation after 1 hr by ELISA; set-up: species or system Human immunodeficiency virus 1
Summary of the method: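 Recombinant WT HIV-1 RT in a Roche colorimetric kit: template plus DIG-dUTP, biotin-dUTP and dTTP, ±inhibitor, 1 h at 37 °C. Product captured on streptavidin plate 1 h at 37 °C, anti-DIG-POD 1 h at 37 °C, ABTS developed at 25 °C, read at OD405. IC50 is the concentration inhibiting biotin-dUTP incorporation by 50%.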

Cc1cc(C#N)cc(C)c1Oc1nc(NC2CCN(Cc3cccc(F)c3)CC2)nc2ccsc12 gave an EC50 [1] of 0.0044 µM, an EC50 [2] of over 76.7 µM and an EC50 [3] of 0.29 µM. The CC50 at 120 h [4] was 76.7 µM, the selectivity ratio [5] was 17500 and the selectivity ratio [6] was 267.

CC(=O)NS(=O)(=O)c1ccc(CN2CCC(Nc3nc(Oc4c(C)cc(C#N)cc4C)c4sccc4n3)CC2)cc1 showed a selectivity ratio [7] of over 369, an EC50 [1] of 0.0052 µM and an EC50 [2] of over 3.03 µM. It also gave a CC50 at 120 h [4] of over 3.03 µM, a selectivity ratio [5] of over 576 and a selectivity ratio [6] of 20. For the same compound, the EC50 [8] was 0.0208 µM, the EC50 [9] was 0.0082 µM and the EC50 [10] was 0.0288 µM. For the same compound, the EC50 [11] was 0.0136 µM, the EC50 [12] was 0.0088 µM and the EC50 [13] was 0.0088 µM. It also gave a selectivity ratio [14] of over 145, a selectivity ratio [15] of over 104 and a selectivity ratio [16] of over 222. For the same compound, the selectivity ratio [17] was over 340 and the selectivity ratio [18] was over 340.

In the case of Cc1cc(C#N)cc(C)c1Oc1nc(Nc2ccc(C#N)cc2)nc(N)c1Br [ETRAVIRINE], the IC50 [19] is reported as 0.011 µM, the CC50 at 120 h [4] is reported as over 4.59 µM and the EC50 [8] is reported as 0.0054 µM. The EC50 [9] was 0.0024 µM, the EC50 [11] was 0.0205 µM and the EC50 [12] was 0.0144 µM. For the same compound, the EC50 [13] was 0.0294 µM.

With Nc1ccn([C@@H]2CS[C@H](CO)O2)c(=O)n1 [LAMIVUDINE] the EC50 [2] was 8.79 µM, the CC50 at 120 h [4] was over 87.2 µM and the selectivity ratio [5] was over 39.

Cc1cc(C#N)cc(C)c1Oc1nc(NC2CCN(Cc3ccc(F)cc3F)CC2)nc2ccsc12 showed an EC50 [1] of 0.022 µM, an EC50 [2] of over 4.08 µM and a CC50 at 120 h [4] of 4.08 µM. The selectivity ratio [5] was 185 and the selectivity ratio [6] was under 1.

In the case of Cc1cc(C#N)cc(C)c1Oc1nc(NC2CCN(Cc3ccc(Br)cc3)CC2)nc2ccsc12, the EC50 [1] is reported as 0.0266 µM, the EC50 [2] is reported as over 24.3 µM and the EC50 [3] is reported as 2.03 µM. The CC50 at 120 h [4] was 24.3 µM, the selectivity ratio [5] was 916 and the selectivity ratio [6] was 12.

In the case of CC(C)Nc1cccnc1N1CCN(C(=O)c2cc3cc(NS(C)(=O)=O)ccc3[nH]2)CC1 [DELAVIRDINE], the EC50 [3] is reported as over 43.8 µM, the CC50 at 120 h [4] is reported as over 43.8 µM and the selectivity ratio [5] is reported as over 67.

With Cc1cc(C)c(Oc2nc(NC3CCN(Cc4ccc([N+](=O)[O-])cc4)CC3)nc3ccsc23)c(C)c1 the selectivity ratio [7] was 120, the EC50 [1] was 0.0318 µM and the EC50 [2] was over 6.39 µM. For the same compound, the CC50 at 120 h [4] was 6.39 µM, the selectivity ratio [5] was 201 and the selectivity ratio [6] was under 1. The EC50 [8] was over 6.39 µM, the EC50 [9] was 0.0534 µM and the EC50 [10] was 0.2 µM. It also gave an EC50 [11] of 0.262 µM, an EC50 [12] of 0.126 µM and an EC50 [13] of over 6.39 µM. It also gave a selectivity ratio [14] of under 1, a selectivity ratio [15] of 32 and a selectivity ratio [16] of 24. It also gave a selectivity ratio [17] of 51 and a selectivity ratio [18] of under 1.

In the case of Cc1cc(C#N)cc(C)c1Oc1nc(NC2CCN(Cc3cccc(S(N)(=O)=O)c3)CC2)nc2ccsc12, the selectivity ratio [7] is reported as over 30100, the EC50 [1] is reported as 0.0024 µM and the EC50 [2] is reported as over 228 µM. For the same compound, the CC50 at 120 h [4] was over 228 µM, the selectivity ratio [5] was over 96000 and the selectivity ratio [6] was over 120. The EC50 [8] was 0.0284 µM, the EC50 [9] was at most 0.0076 µM and the EC50 [10] was 0.0209 µM. It also gave an EC50 [11] of 0.0128 µM, an EC50 [12] of 0.0065 µM and an EC50 [13] of 0.0085 µM. It also gave a selectivity ratio [14] of over 8030, a selectivity ratio [15] of over 10900 and a selectivity ratio [16] of over 17800. It also gave a selectivity ratio [17] of over 35200 and a selectivity ratio [18] of over 26700.
